From ChEMBL document CHEMBL4257586, “Polyheteroaryl Oxazole/Pyridine-Based Compounds Selected in Vitro as G-Quadruplex Ligands Inhibit Rock Kinase and Exhibit Antiproliferative Activity” (J Med Chem, 2018)
Calls of active or inactive are those of the source. The rule behind the calls is not given here.

How the values were obtained:
M21 [1] = assay: Antiproliferative activity against alpha5-integrin lacking human M21 cells after 72 hrs by MTS assay; assay type: functional, cell-based; details: M21, 72 h
How it was run: (§1)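 Cells seeded at day 0 in 96-well plates, serial compound dilutions added at day 1; viable cells read 72 h after drug addition by MTS tetrazolium assay, in triplicate. IC50 taken as concentration halving cell growth. One first trial, then two additional experiments on selected compounds.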

[2] = Drug uptake in human HeLa cell nucleus at 2 uM after 17 hrs imaged with 488 nm excitation by intrinsic fluorescence based assay; assay type: ADME, subcellular
How it was run: (§2)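 HeLa cells treated 17 h at 2 μM, or 3.3 μM for one analogue. Imaged by confocal microscopy with no added fluorophore, using 488 nm excitation, plus 405 nm excitation for the 3.3 μM treatment. Intrinsic compound fluorescence was compared with cell background near 510 nm.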

[3] = Drug uptake in human HeLa cell cytoplasm at 2 uM after 17 hrs imaged with 488 nm excitation by intrinsic fluorescence based assay; assay type: ADME, subcellular; how it was run: as §2
HeLa [4] = assay: Cytotoxicity against human HeLa cell spheroids assessed as effect on ATP content at 0.3 to 2 uM […] by bioluminescence based assay; assay type: functional
[5] = molecular target: T1, Rho-associated protein kinase 2 (Homo sapiens, UniProt O75116); assay: Inhibition of ROCK2 in human HeLa cells assessed as reduction in MYPT1 phosphorylation at Thr853 at 2 uM after 3 hrs by immunofluorescence assay; assay type: cell-based
How it was run: (§3)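 HeLa cells treated 3 h at 2 or 5 μM, with Y-27632 and untreated controls, then formaldehyde-fixed. Phospho-MYPT1 Thr853 or phospho-cofilin Ser3 immunostained with DNA. Confocal 0.5 μm slices plus z-projection, with acquisition settings fixed from the control.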

A549 [6] = assay: Cytotoxicity against human A549 cells assessed as presence of large vesicles at 1 uM after 24 to 48 hrs by Hoechst 33342 staining-based laser confocal microscopy; assay type: functional, cell-based
A-375 [7] = assay: Induction of double stranded DNA breaks in human A375 cells assessed as gamma-H2Ax phosphorylation at 1 uM after 24 to 48 hrs by Hoechst 33342 staining-based laser confocal microscopy; assay type: functional, cell-based
NCI-H358 = assay: Antiproliferative activity against human NCI-H358 cells after 72 hrs by MTS assay; assay type: functional, cell-based; details: NCI-H358, 72 h; how it was run: as §1
HeLa [8] = assay: Cytotoxicity against human HeLa cell spheroids assessed as cell growth inhibition at 300 nM administered at day 3 post expansion and measured […] by 3D-celltiter Glo assay; assay type: functional, cell-based
How it was run: (§4)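 HeLa cells plated at 800/well in ultralow-adherence plates; one spheroid formed within 24 h at 37 °C, 5% CO2, grown in complete medium. Drug added at day 3, at four concentrations per compound. Largest section area measured daily by confocal imaging, five spheroids per condition. ATP-based CellTiter-Glo 3D luminescence read at day 6 after dosing.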

U-87 MG = assay: Antiproliferative activity against human U87 cells after 72 hrs by MTS assay; assay type: functional, cell-based, U-87MG ATCC; how it was run: as §1
M21 [9] = assay: Antiproliferative activity against human M21 cells after 72 hrs by MTS assay; assay type: functional, cell-based; details: M21, 72 h; how it was run: as §1
[10] = molecular target: T1, Rho-associated protein kinase 2; assay: Inhibition of ROCK2 in human HeLa cells assessed as reduction in cofilin phosphorylation at Ser3 at 2 uM after 3 hrs by immunofluorescence assay; assay type: cell-based; how it was run: as §3
[11] = molecular target: T1, Rho-associated protein kinase 2; assay: Inhibition of ROCK2 (unknown origin) at 1 uM by ATP competition assay relative to control
How it was run: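 Single-point screen at 1 μM across a 50-kinase panel: recombinant enzymes, 33P-ATP radioactive filter-binding assay, duplicates, activity expressed relative to no-compound control.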

A-431 = assay: Antiproliferative activity against human A431 cells after 72 hrs by MTS assay; assay type: functional, cell-based; details: A-431, 72 h; how it was run: as §1
A-375 [12] = assay: Antiproliferative activity against human A375 cells after 72 hrs by MTS assay; assay type: functional, cell-based; details: A-375, 72 h; how it was run: as §1
HeLa [13] = assay: Cytotoxicity against human HeLa cell spheroids assessed as cell growth inhibition at 570 nM administered at day 3 post expansion and […] by 3D-celltiter Glo assay; assay type: functional, cell-based; how it was run: as §4
HeLa [14] = assay: Cytotoxicity against human HeLa cell spheroids assessed as effect on ATP content at 0.57 to 2 uM administered at day 3 post expansion and measured on day 6 by bioluminescence based assay; assay type: functional; how it was run: as §4
HEK293 = assay: Antiproliferative activity against HEK293 cells after 72 hrs by MTS assay; assay type: cell-based; details: Homo sapiens, HEK293, 72 h; how it was run: as §1
[15] = molecular target: T1, Rho-associated protein kinase 2; assay: Inhibition of ROCK2 in human HeLa cells assessed as reduction in cofilin phosphorylation at Ser3 at 5 uM after 3 hrs by immunofluorescence assay; assay type: cell-based; how it was run: as §3
A-375 [16] = assay: Induction of double stranded DNA breaks in human A375 cells assessed as gamma-H2Ax phosphorylation at 2 uM after 24 to 48 hrs by Hoechst 33342 staining-based laser confocal microscopy; assay type: functional, cell-based
A549 [17] = assay: Cytotoxicity against human A549 cells assessed as presence of large vesicles at 2 uM after 24 to 48 hrs by Hoechst 33342 staining-based laser confocal microscopy; assay type: functional, cell-based
[18] = molecular target: T1, Rho-associated protein kinase 2; assay: Inhibition of ROCK2 in human HeLa cells assessed as reduction in MYPT1 phosphorylation at Thr853 at 5 uM after 3 hrs by immunofluorescence assay; assay type: cell-based; how it was run: as §3
HeLa [19] = assay: Cytotoxicity against human HeLa cell spheroids assessed as spheroid growth inhibition at 4 uM administered at day 3 post expansion and measured after […] by 3D-celltiter Glo assay relative to control; assay type: functional; how it was run: as §4
HeLa [20] = assay: Cytotoxicity against human HeLa cell spheroids assessed as effect on ATP content at 1 to 4 uM administered at day 3 post expansion and measured on day 6 by bioluminescence based assay; assay type: functional; how it was run: as §4
[21] = molecular target: T1, Rho-associated protein kinase 2; assay: Inhibition of ROCK2 in human HeLa cells assessed as reduction in cofilin phosphorylation at Ser3 at 5 uM after 3 hrs by Western blot analysis; assay type: cell-based
How it was run: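 HeLa cells treated 3 h at 2 or 5 μM, then lysed in RIPA buffer with protease and phosphatase inhibitors. Western blot probed with anti-phospho-cofilin Ser3 and anti-actin (1/1000) on the same split membrane; luminescence detection.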

HeLa [22] = assay: Induction of cell cycle arrest in human HeLa cells at 2 uM after 48 hrs by propidium iodide-staining based flow cytometry; assay type: functional
How it was run: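 HeLa cells serum-starved 96 h for synchronization, then released and treated 48 h. Fixed in ice-cold 70% ethanol 1 h, stained with propidium iodide 50 μg/mL plus RNase A 0.2 mg/mL for 15 min at 37 °C, and analyzed by FACS.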

[23] = Drug uptake in human HeLa cell nucleus at 3.3 uM after 17 hrs imaged with 488 nm excitation by intrinsic fluorescence based assay; assay type: ADME, subcellular; how it was run: as §2
[24] = Drug uptake in human HeLa cell cytoplasm at 3.3 uM after 17 hrs imaged with 405 nm excitation by intrinsic fluorescence based assay; assay type: ADME, subcellular; how it was run: as §2
[25] = Drug uptake in human HeLa cell cytoplasm at 3.3 uM after 17 hrs imaged with 488 nm excitation by intrinsic fluorescence based assay; assay type: ADME, subcellular; how it was run: as §2
[26] = Drug uptake in human HeLa cell nucleus at 3.3 uM after 17 hrs imaged with 405 nm excitation by intrinsic fluorescence based assay; assay type: ADME, subcellular; how it was run: as §2

T1 sequence (O75116 whole entry, looked up): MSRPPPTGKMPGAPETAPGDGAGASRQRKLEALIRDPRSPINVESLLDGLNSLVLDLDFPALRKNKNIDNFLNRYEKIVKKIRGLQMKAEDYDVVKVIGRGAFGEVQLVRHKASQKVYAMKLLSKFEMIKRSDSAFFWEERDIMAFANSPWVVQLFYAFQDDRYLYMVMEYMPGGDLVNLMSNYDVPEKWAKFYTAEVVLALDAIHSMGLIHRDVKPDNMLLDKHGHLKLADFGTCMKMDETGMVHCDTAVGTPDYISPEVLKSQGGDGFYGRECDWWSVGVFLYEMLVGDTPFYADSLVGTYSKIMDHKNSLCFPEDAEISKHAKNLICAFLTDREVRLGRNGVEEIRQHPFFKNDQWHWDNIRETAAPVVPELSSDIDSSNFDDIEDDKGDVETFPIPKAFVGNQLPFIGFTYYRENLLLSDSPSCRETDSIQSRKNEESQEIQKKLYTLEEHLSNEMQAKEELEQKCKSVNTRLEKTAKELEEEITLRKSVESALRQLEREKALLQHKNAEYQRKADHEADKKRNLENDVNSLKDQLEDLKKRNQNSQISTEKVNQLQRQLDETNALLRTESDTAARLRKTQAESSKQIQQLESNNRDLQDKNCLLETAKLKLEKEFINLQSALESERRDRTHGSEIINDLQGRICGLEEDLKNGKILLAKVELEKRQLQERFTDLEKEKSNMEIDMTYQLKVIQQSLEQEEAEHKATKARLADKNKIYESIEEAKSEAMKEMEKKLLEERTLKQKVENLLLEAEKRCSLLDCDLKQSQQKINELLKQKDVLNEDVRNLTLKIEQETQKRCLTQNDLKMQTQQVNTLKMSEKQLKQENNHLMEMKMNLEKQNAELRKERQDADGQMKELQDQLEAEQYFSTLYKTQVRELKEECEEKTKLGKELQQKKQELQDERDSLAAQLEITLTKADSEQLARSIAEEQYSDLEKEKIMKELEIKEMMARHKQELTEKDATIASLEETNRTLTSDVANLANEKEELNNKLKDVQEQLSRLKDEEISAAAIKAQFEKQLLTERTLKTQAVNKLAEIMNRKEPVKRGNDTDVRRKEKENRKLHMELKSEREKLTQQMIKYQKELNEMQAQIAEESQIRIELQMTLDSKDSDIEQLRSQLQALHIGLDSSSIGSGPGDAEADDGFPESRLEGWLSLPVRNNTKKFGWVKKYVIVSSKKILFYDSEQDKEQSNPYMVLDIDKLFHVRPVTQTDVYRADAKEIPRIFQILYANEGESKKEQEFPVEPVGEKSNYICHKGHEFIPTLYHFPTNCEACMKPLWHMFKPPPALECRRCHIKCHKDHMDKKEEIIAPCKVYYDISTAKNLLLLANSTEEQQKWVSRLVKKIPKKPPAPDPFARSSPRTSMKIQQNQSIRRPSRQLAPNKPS

c1cc(-c2cnco2)nc(-c2cnc(-c3cccc(-c4cccc(-c5ncc(-c6cccc(-c7cnco7)n6)o5)n4)n3)o2)c1
IC50 (M21 [1]): 3570 nM | Drug uptake [2]: Active | Drug uptake [3]: Active | Activity (HeLa [4]): Active | inhibition [5]: Active | Activity (A549 [6]): Active | Activity (A-375 [7]): inactive | IC50 (NCI-H358): 3750 nM | growth inhibition (GI) (HeLa [8]): Active | IC50 (U-87 MG): 246 nM | IC50 (M21 [9]): 1580 nM | inhibition [10]: Active | inhibition [11]: 70% | IC50 (A-431): 541 nM | IC50 (A-375 [12]): 592 nM

c1cc(-c2cnco2)nc(-c2cnc(-c3cccc(-c4ncc(-c5cccc(-c6cnco6)n5)o4)n3)o2)c1
growth inhibition (GI) (HeLa [13]): Active | IC50 (M21 [1]): 7240 nM | Drug uptake [2]: Active | Drug uptake [3]: Active | inhibition [5]: Active | Activity (A549 [6]): Active | Activity (A-375 [7]): inactive | IC50 (NCI-H358): 7700 nM | IC50 (U-87 MG): 440 nM | IC50 (M21 [9]): 1560 nM | Activity (HeLa [14]): Active | inhibition [10]: Active | IC50 (HEK293): 457 nM | IC50 (A-431): 645 nM | IC50 (A-375 [12]): 440 nM

CN(C)CCOc1cc(-c2ncc(-c3cccc(-c4cnco4)n3)o2)nc(-c2ncc(-c3cccc(-c4cnco4)n3)o2)c1
inhibition [15]: Active | Activity (A-375 [16]): inactive | Activity (A549 [17]): Active | inhibition [18]: Active | growth inhibition (GI) (HeLa [19]): 25% | Activity (HeLa [20]): Active | inhibition [21]: Active | Activity (HeLa [22]): inactive | Drug uptake [23]: Active | Drug uptake [24]: Active | Drug uptake [25]: Active | Drug uptake [26]: Active
